{
  "source": "ChEMBL document CHEMBL1141449",
  "about": "“Diterpenes, sesquiterpenes, and a C15-acetogenin from the marine red alga Laurencia mariannensis” (2007)",
  "key": {"Escherichia coli": {"test_system": "Escherichia coli", "test": "Antibacterial activity against Escherichia coli by standard agar diffusion test", "type": "functional", "procedure,_shortened": "(§1)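 Agar diffusion assay following a cited standard method. Read-out is the diameter of the growth-inhibition zone, in mm.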"}, "Aspergillus niger": {"test_system": "Aspergillus niger", "test": "Antifungal activity against Aspergillus niger by standard agar diffusion test", "type": "functional, organism-based", "procedure,_shortened": "as §1"}, "Candida albicans": {"test_system": "Candida albicans", "test": "Antifungal activity against Candida albicans by standard agar diffusion test", "type": "functional, organism-based", "procedure,_shortened": "as §1"}, "Staphylococcus aureus": {"test_system": "Staphylococcus aureus", "test": "Antibacterial activity against Staphylococcus aureus by standard agar diffusion test", "type": "functional", "procedure,_shortened": "as §1"}},
  "note": "Active and inactive are the calls of the source. No cut-off for these calls is given here.",
  "data": [
    {"smiles": "CC/C(Br)=C/C=C\\C1=C(Br)[C@H]2O[C@H](C=C=CBr)C[C@H]2O1", "note": "[LAURENMARIALLENE]", "values": [
      {"measurement": "inhibition zone (IZ)", "setting": "Escherichia coli", "value": 7, "unit": "mm"},
      {"measurement": "Activity", "setting": "Aspergillus niger", "value": "inactive"},
      {"measurement": "Activity", "setting": "Candida albicans", "value": "inactive"}
    ]},
    {"smiles": "C=C[C@]1(C)CC[C@H]2C(C)=CC[C@@H](C)[C@]2(C)O1", "values": [
      {"measurement": "Activity", "setting": "Aspergillus niger", "value": "inactive"},
      {"measurement": "Activity", "setting": "Candida albicans", "value": "inactive"}
    ]},
    {"smiles": "C=C1CC[C@H](Br)C(C)(C)[C@@]12CCC(C)=C(Cl)C2", "values": [
      {"measurement": "Activity", "setting": "Aspergillus niger", "value": "inactive"},
      {"measurement": "Activity", "setting": "Candida albicans", "value": "inactive"}
    ]},
    {"smiles": "C=C1CC[C@H](Br)C(C)(C)[C@]12CC[C@@]1(C)[C@H](C2)[C@](C)(O)[C@H](O)C[C@@H]1Br", "values": [
      {"measurement": "inhibition zone (IZ)", "setting": "Escherichia coli", "value": 6.5, "unit": "mm"},
      {"measurement": "Activity", "setting": "Aspergillus niger", "value": "inactive"},
      {"measurement": "inhibition zone (IZ)", "setting": "Staphylococcus aureus", "value": 6.5, "unit": "mm"},
      {"measurement": "Activity", "setting": "Candida albicans", "value": "inactive"}
    ]}
  ]
}
